Experimental data reported in ChEMBL document CHEMBL5058577, “EUbOPEN Chemogenomics Library 2 (Multiplex)” (2022).

Tested on: Fibroblast
Assay: Multiplex assay against human fibroblast
Format: toxicity, cell-based
Summary of the method: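 Values for tubulin, mitochondrial-mass and membrane-permeability phenotypes are per cents of cells with healthy nuclei. These cells were identified by CellPathfinder machine-learning gating of live cells that had been stained at seeding with Hoechst33342, BioTracker Green Microtubule Cytoskeleton Dye, MitoTracker Red and Annexin V Alexa Fluor 680 and imaged on a CQ1 microscope at 37°C and 5% CO2 after compound addition. The gating first set Hoechst high-intensity objects apart from normal cells, then split normal cells into healthy, pyknosed or fragmented nuclei, and pyknosed cells into mitotic or apoptotic.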

[1] = 12 h, 1 µM, compound concentration 1 uM, replicate 1
[2] = 12 h, 1 µM, compound concentration 1 uM, replicate 2
[3] = 12 h, 10 µM, compound concentration 10 uM, replicate 1
[4] = 12 h, 10 µM, compound concentration 10 uM, replicate 2
[5] = 24 h, 1 µM, compound concentration 1 uM, replicate 1
[6] = 24 h, 1 µM, compound concentration 1 uM, replicate 2
[7] = 24 h, 10 µM, compound concentration 10 uM, replicate 1
[8] = 24 h, 10 µM, compound concentration 10 uM, replicate 2
[9] = 48 h, 1 µM, compound concentration 1 uM, replicate 1
[10] = 48 h, 1 µM, compound concentration 1 uM, replicate 2
[11] = 48 h, 10 µM, compound concentration 10 uM, replicate 1
[12] = 48 h, 10 µM, compound concentration 10 uM, replicate 2

O=C(NCCN1CCC(n2c(=O)[nH]c3cc(Cl)ccc32)CC1)c1ccc(F)cc1 [HALOPEMIDE]
Population Apoptotic (%) [1]: 32% | Population Fragmented Nuclei (%) [1]: 11% | Population Healthy Nuclei (%) [1]: 62% | Population Hoechst High Intensity Objects (%) [1]: 0% | Population Membrane Permeable-Phenotype (%) [1]: 1% | Population Mitochondria Different-Phenotype (%) [1]: 10% | Population Mitotic Cells (%) [1]: 67% | Population Normal (%) [1]: 99% | Population Pyknosed Nuclei (%) [1]: 26% | Population Tubulin-Different-Phenotype (%) [1]: 29% | Total Cell Count [1]: 120 | Population Apoptotic (%) [2]: 44% | Population Fragmented Nuclei (%) [2]: 27% | Population Healthy Nuclei (%) [2]: 43% | Population Hoechst High Intensity Objects (%) [2]: 7% | Population Membrane Permeable-Phenotype (%) [2]: 10% | Population Mitochondria Different-Phenotype (%) [2]: 0% | Population Mitotic Cells (%) [2]: 56% | Population Normal (%) [2]: 92% | Population Pyknosed Nuclei (%) [2]: 29% | Population Tubulin-Different-Phenotype (%) [2]: 56% | Total Cell Count [2]: 92 | Population Apoptotic (%) [3]: 55% | Population Fragmented Nuclei (%) [3]: 15% | Population Healthy Nuclei (%) [3]: 54% | Population Hoechst High Intensity Objects (%) [3]: 3% | Population Membrane Permeable-Phenotype (%) [3]: 0% | Population Mitochondria Different-Phenotype (%) [3]: 17% | Population Mitotic Cells (%) [3]: 44% | Population Normal (%) [3]: 96% | Population Pyknosed Nuclei (%) [3]: 30% | Population Tubulin-Different-Phenotype (%) [3]: 77% | Total Cell Count [3]: 204 | Population Apoptotic (%) [4]: 31% | Population Fragmented Nuclei (%) [4]: 24% | Population Healthy Nuclei (%) [4]: 34% | Population Hoechst High Intensity Objects (%) [4]: 4% | Population Membrane Permeable-Phenotype (%) [4]: 6% | Population Mitochondria Different-Phenotype (%) [4]: 14% | Population Mitotic Cells (%) [4]: 68% | Population Normal (%) [4]: 95% | Population Pyknosed Nuclei (%) [4]: 41% | Population Tubulin-Different-Phenotype (%) [4]: 87% | Total Cell Count [4]: 148 | Population Apoptotic (%) [5]: 58% | Population Fragmented Nuclei (%) [5]: 16% | Population Healthy Nuclei (%) [5]: 69% | Population Hoechst High Intensity Objects (%) [5]: 3% | Population Membrane Permeable-Phenotype (%) [5]: 1% | Population Mitochondria Different-Phenotype (%) [5]: 9% | Population Mitotic Cells (%) [5]: 41% | Population Normal (%) [5]: 96% | Population Pyknosed Nuclei (%) [5]: 13% | Population Tubulin-Different-Phenotype (%) [5]: 38% | Total Cell Count [5]: 128 | Population Apoptotic (%) [6]: 37% | Population Fragmented Nuclei (%) [6]: 32% | Population Healthy Nuclei (%) [6]: 41% | Population Hoechst High Intensity Objects (%) [6]: 10% | Population Membrane Permeable-Phenotype (%) [6]: 5% | Population Mitochondria Different-Phenotype (%) [6]: 8% | Population Mitotic Cells (%) [6]: 62% | Population Normal (%) [6]: 90% | Population Pyknosed Nuclei (%) [6]: 26% | Population Tubulin-Different-Phenotype (%) [6]: 59% | Total Cell Count [6]: 100 | Population Apoptotic (%) [7]: 67% | Population Fragmented Nuclei (%) [7]: 23% | Population Healthy Nuclei (%) [7]: 51% | Population Hoechst High Intensity Objects (%) [7]: 5% | Population Membrane Permeable-Phenotype (%) [7]: 0% | Population Mitochondria Different-Phenotype (%) [7]: 28% | Population Mitotic Cells (%) [7]: 32% | Population Normal (%) [7]: 95% | Population Pyknosed Nuclei (%) [7]: 24% | Population Tubulin-Different-Phenotype (%) [7]: 78% | Total Cell Count [7]: 220 | Population Apoptotic (%) [8]: 41% | Population Fragmented Nuclei (%) [8]: 26% | Population Healthy Nuclei (%) [8]: 38% | Population Hoechst High Intensity Objects (%) [8]: 6% | Population Membrane Permeable-Phenotype (%) [8]: 12% | Population Mitochondria Different-Phenotype (%) [8]: 32% | Population Mitotic Cells (%) [8]: 58% | Population Normal (%) [8]: 93% | Population Pyknosed Nuclei (%) [8]: 35% | Population Tubulin-Different-Phenotype (%) [8]: 94% | Total Cell Count [8]: 140 | Population Apoptotic (%) [9]: 52% | Population Fragmented Nuclei (%) [9]: 14% | Population Healthy Nuclei (%) [9]: 68% | Population Hoechst High Intensity Objects (%) [9]: 3% | Population Membrane Permeable-Phenotype (%) [9]: 4% | Population Mitochondria Different-Phenotype (%) [9]: 7% | Population Mitotic Cells (%) [9]: 47% | Population Normal (%) [9]: 96% | Population Pyknosed Nuclei (%) [9]: 17% | Population Tubulin-Different-Phenotype (%) [9]: 36% | Total Cell Count [9]: 128 | Population Apoptotic (%) [10]: 35% | Population Fragmented Nuclei (%) [10]: 38% | Population Healthy Nuclei (%) [10]: 43% | Population Hoechst High Intensity Objects (%) [10]: 4% | Population Membrane Permeable-Phenotype (%) [10]: 14% | Population Mitochondria Different-Phenotype (%) [10]: 4% | Population Mitotic Cells (%) [10]: 64% | Population Normal (%) [10]: 95% | Population Tubulin-Different-Phenotype (%) [10]: 63% | Total Cell Count [10]: 99 | Population Apoptotic (%) [11]: 80% | Population Fragmented Nuclei (%) [11]: 32% | Population Healthy Nuclei (%) [11]: 50% | Population Hoechst High Intensity Objects (%) [11]: 10% | Population Membrane Permeable-Phenotype (%) [11]: 0% | Population Mitochondria Different-Phenotype (%) [11]: 35% | Population Mitotic Cells (%) [11]: 19% | Population Normal (%) [11]: 89% | Population Pyknosed Nuclei (%) [11]: 17% | Population Tubulin-Different-Phenotype (%) [11]: 77% | Total Cell Count [11]: 229 | Population Apoptotic (%) [12]: 48% | Population Fragmented Nuclei (%) [12]: 35% | Population Healthy Nuclei (%) [12]: 45% | Population Hoechst High Intensity Objects (%) [12]: 5% | Population Membrane Permeable-Phenotype (%) [12]: 10% | Population Mitochondria Different-Phenotype (%) [12]: 15% | Population Mitotic Cells (%) [12]: 52% | Population Normal (%) [12]: 94% | Population Pyknosed Nuclei (%) [12]: 19% | Population Tubulin-Different-Phenotype (%) [12]: 96% | Total Cell Count [12]: 136
